One may read the inhibition as the drop in the measured response relative to a control, in per cent. Usually solubility stands for the dissolved amount per volume that the medium holds. High values mean much dissolved substance, low ones little dissolved substance. As usually defined, the IC50 is the midpoint of a concentration-inhibition curve. Higher therefore signals weaker potency in that assay.

These results are taken from ChEMBL document CHEMBL1817567, “Design of benzimidazole- and benzoxazole-2-thione derivatives as inhibitors of bacterial hyaluronan lyase” (Eur J Med Chem, 2011).

In data set [1] the target is T1, Hyaluronidase (Bos taurus) (UniProt Q8SQG8+Q5E985). Kind of data set: Inhibition of bovine testes hyaluronidase at 100 uM after 30 mins at pH 5 by turbidimetric analysis. Format: protein assay.
The target in data set [2] is T1, Hyaluronidase (Bos taurus). Kind of data set: Inhibition of bovine testes hyaluronidase at 130 uM after 30 mins at pH 5 by turbidimetric analysis. It is filed as protein assay.
Data set [3] deals with T1, Hyaluronidase (Bos taurus). Kind of data set: Inhibition of bovine testes hyaluronidase at 400 uM after 30 mins at pH 5 by turbidimetric analysis. It is filed as protein assay.
Data set [4] concerns the target T1, Hyaluronidase (Bos taurus). Kind of data set: Inhibition of bovine testes hyaluronidase at 4200 uM after 30 mins at pH 5 by turbidimetric analysis. Format: protein assay.
The subject of data set [5] is Streptococcus agalactiae. Kind of data set: Inhibition of Streptococcus agalactiae 4755 hyaluronidase at 170 uM after 30 mins at pH 5.0 by turbidimetric analysis. The method, boiled down:
(§1)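 SagHyal4755 (2.9 ng) with BSA and hyaluronan (2 mg/ml stock) in citrate–phosphate/NaCl buffer pH 5.0, 3.8% DMSO final, 30 min at 37 °C. Stopped by alkaline 2.5% CTAB, then 20 min at 25 °C. Residual-substrate turbidity read at 600 nm; no-inhibitor sample = 100%, no-enzyme sample = 0% activity. Enzyme-free compound controls were run.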

The target in data set [6] is T1, Hyaluronidase (Bos taurus). Kind of data set: Inhibition of bovine testes hyaluronidase at 3800 uM after 30 mins at pH 5 by turbidimetric analysis. It is filed as protein assay.
Data set [7] has as its target T1, Hyaluronidase (Bos taurus). Kind of data set: Inhibition of bovine testes hyaluronidase at 170 uM after 30 mins at pH 5 by turbidimetric analysis. Format: protein assay.
In data set [8] the target is T1, Hyaluronidase (Bos taurus). Kind of data set: Inhibition of bovine testes hyaluronidase at 63 uM after 30 mins at pH 5 by turbidimetric analysis. It is filed as protein assay.
The target of data set [9] is T1, Hyaluronidase (Bos taurus). Kind of data set: Inhibition of bovine testes hyaluronidase at 460 uM after 30 mins at pH 5 by turbidimetric analysis. It is filed as protein assay.
Data set [10] deals with T1, Hyaluronidase (Bos taurus). Kind of data set: Inhibition of bovine testes hyaluronidase at 49 uM after 30 mins at pH 5 by turbidimetric analysis. It is filed as protein assay.
In data set [11] the target is T1, Hyaluronidase (Bos taurus). Kind of data set: Inhibition of bovine testes hyaluronidase at 200 uM after 30 mins at pH 5 by turbidimetric analysis. Format: protein assay.
Data set [12] deals with T1, Hyaluronidase (Bos taurus). Kind of data set: Inhibition of bovine testes hyaluronidase at 2000 uM after 30 mins at pH 5 by turbidimetric analysis. Format: protein assay.
The nature of data set [13]: Aqueous solubility of the compound in water. It is filed as physicochemical. The method, boiled down:
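Turbidity at 600 nm of test compound in DMSO added to citrate–phosphate buffer (pH 5 and pH 7.4), water and BSA (0.2 mg/ml stock), at various concentrations, read against a water reference. Enzyme testing used only concentrations showing no turbidity.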

Data set [14] addresses T1, Hyaluronidase (Bos taurus). Kind of data set: Inhibition of bovine testes hyaluronidase at 80 uM after 30 mins at pH 5 by turbidimetric analysis. It is filed as protein assay.
A short description of data set [15]: Inhibition of Streptococcus agalactiae 4755 hyaluronidase at pH 7.4 after 3 hrs by turbidimetric analysis. In a few lines:
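Same turbidimetric hyaluronan-lyase assay at pH 7.4 (citrate–phosphate/NaCl): SagHyal4755 2.9 ng, hyaluronan (2 mg/ml stock), BSA, 3.8% DMSO final, 3 h at 37 °C. CTAB (2.5%, in 0.5 M NaOH) precipitation, 20 min at 25 °C, A600. Activity scaled between no-inhibitor and no-enzyme samples.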

For data set [16], the target named is T1, Hyaluronidase (Bos taurus). Kind of data set: Inhibition of bovine testes hyaluronidase at 150 uM after 30 mins at pH 5 by turbidimetric analysis. It is filed as protein assay.
Data set [17] deals with T1, Hyaluronidase (Bos taurus). Kind of data set: Inhibition of bovine testes hyaluronidase at 180 uM after 30 mins at pH 5 by turbidimetric analysis. Format: protein assay.
The target in data set [18] is T1, Hyaluronidase (Bos taurus). Kind of data set: Inhibition of bovine testes hyaluronidase at 380 uM after 30 mins at pH 5 by turbidimetric analysis. Format: protein assay.
Data set [19] has as its target T1, Hyaluronidase (Bos taurus). Kind of data set: Inhibition of bovine testes hyaluronidase at 190 uM after 30 mins at pH 5 by turbidimetric analysis. It is filed as protein assay.
Data set [20] has as its system Streptococcus agalactiae. Kind of data set: Inhibition of Streptococcus agalactiae 4755 hyaluronidase at 460 uM after 30 mins at pH 5.0 by turbidimetric analysis. In a few lines:
as §1

For data set [21], the system named is Streptococcus agalactiae. Kind of data set: Inhibition of Streptococcus agalactiae 4755 hyaluronidase at 49 uM after 30 mins at pH 5.0 by turbidimetric analysis. In a few lines: as §1
The test system of data set [22] is Streptococcus agalactiae. Kind of data set: Inhibition of Streptococcus agalactiae 4755 hyaluronidase at 180 uM after 30 mins at pH 5.0 by turbidimetric analysis. The method, boiled down:
as §1

The subject of data set [23] is Streptococcus agalactiae. Kind of data set: Inhibition of Streptococcus agalactiae 4755 hyaluronidase at 130 uM after 30 mins at pH 5.0 by turbidimetric analysis. The method, boiled down: as §1
Data set [24] deals with Streptococcus agalactiae. Kind of data set: Inhibition of Streptococcus agalactiae 4755 hyaluronidase at 3800 uM after 30 mins at pH 5.0 by turbidimetric analysis. The method, boiled down:
as §1

In data set [25] the test system is Streptococcus agalactiae. Kind of data set: Inhibition of Streptococcus agalactiae 4755 hyaluronidase at 380 uM after 30 mins at pH 5.0 by turbidimetric analysis. The method, boiled down:
as §1

The subject of data set [26] is Streptococcus agalactiae. Kind of data set: Inhibition of Streptococcus agalactiae 4755 hyaluronidase at 190 uM after 30 mins at pH 5.0 by turbidimetric analysis. In a few lines: as §1

The structures appear in SMILES notation. ≈ marks a conversion by molar mass, not a printed value. Calls of active or inactive are those of the source. The rule behind the calls is not given here.

On to `CCCCCC(=O)n1c(=S)[nH]c2ccccc21`, for which the inhibition result in [1], in data set [2], in [3], in data set [4], in data set [6] and in data set [7] was “inactive” throughout. Further, the inhibition result in data set [8], in data set [9], in data set [10], in data set [11], in data set [12] and in data set [14] was “inactive” in each case. Also, the inhibition entry in [16], in data set [17], in [18] and in data set [19] was “inactive” in each case. In addition, the inhibition in the data set on Streptococcus agalactiae [5] was 14%. In [13], this compound registered a solubility of 170 µM (≈ 42.2 µg/mL). In data set [15], this compound gave an IC50 of 16 µM.
As for `CC(=O)n1c(=S)[nH]c2ccccc21`, the inhibition result in data set [1], in [2], in [3], in data set [4], in data set [6] and in data set [7] was “inactive” in each case. Moreover, the inhibition entry in [8], in data set [9], in data set [10], in data set [11], in data set [12] and in data set [14] was “inactive” each time. In addition, the inhibition result in data set [16], in [17], in [18] and in [19] was “inactive” in each case. The inhibition in the data set on Streptococcus agalactiae [20] came out at 20%. Besides, the solubility in data set [13] was determined as 460 µM (≈ 88.4 µg/mL). Besides, the IC50 in [15] is 17 µM.
In the case of `CCCCCC(=O)n1c(=S)n(C(C)=O)c2ccccc21`, the inhibition result in data set [1], in data set [2], in data set [3], in data set [4], in data set [6] and in data set [7] was “inactive” each time. The inhibition entry in [8], in data set [9], in [10], in data set [11], in data set [12] and in data set [14] was “inactive” each time. The inhibition entry in [16], in data set [17], in data set [18] and in data set [19] was “inactive” throughout. In the data set with Streptococcus agalactiae [21], this compound had an inhibition of 50%. The compound also came in with a solubility in [13] of 49 µM (≈ 14.2 µg/mL). The compound further yielded an IC50 in data set [15] of 12 µM.
For `CCC(=O)n1c(=S)[nH]c2ccccc21`, the inhibition result in data set [1], in data set [2], in [3], in [4], in [6] and in data set [7] was “inactive” in each case. Besides, the inhibition result in data set [8], in data set [9], in data set [10], in data set [11], in data set [12] and in data set [14] was “inactive” in each case. Also, the inhibition result in data set [16], in data set [17], in data set [18] and in data set [19] was “inactive” throughout. In data set [13], this compound gave a solubility of 180 µM (≈ 37.1 µg/mL). This compound also gave an IC50 in [15] of 26 µM. The same compound showed an inhibition in the data set with Streptococcus agalactiae [22] of 4%.
Consider `CCCCCC(=O)n1c(=S)oc2ccccc21`, for which the inhibition result in data set [1], in [2], in data set [3], in data set [4], in data set [6] and in data set [7] was “inactive” throughout. The inhibition result in [8], in data set [9], in data set [10], in data set [11], in data set [12] and in [14] was “inactive” each time. The inhibition result in [16], in data set [17], in data set [18] and in [19] was “inactive” each time. This compound had a solubility in data set [13] of 130 µM (≈ 32.4 µg/mL). The compound further displayed an inhibition in the data set with Streptococcus agalactiae [23] of 51%. In addition, half-maximal inhibition in data set [15] (IC50) required 29 µM.
On to `Sc1nc2ccccc2o1`, for which the inhibition entry in data set [1], in data set [2], in data set [3], in data set [4], in data set [6] and in data set [7] was “inactive” each time. The inhibition entry in [8], in data set [9], in data set [10], in data set [11], in data set [12] and in [14] was “inactive” in each case. Moreover, the inhibition result in data set [16], in data set [17], in data set [18] and in [19] was “inactive” throughout. In addition, the inhibition in the data set with Streptococcus agalactiae [24] was 42%. Besides, in data set [13], the concentration in solution (solubility) came to 3800 µM (≈ 575 µg/mL). Also, the IC50 in data set [15] stood at 2540 µM.
On to `CCn1c(=S)n(C(C)=O)c2ccccc21`, for which the inhibition entry in data set [1], in data set [2], in [3], in data set [4], in [6] and in data set [7] was “inactive” in each case. The inhibition entry in data set [8], in data set [9], in data set [10], in data set [11], in [12] and in data set [14] was “inactive” each time. Also, the inhibition entry in [16], in [17], in data set [18] and in data set [19] was “inactive” throughout. This compound displayed a solubility in data set [13] of 380 µM (≈ 83.7 µg/mL). For the same compound, the inhibition in the data set with Streptococcus agalactiae [25] came out at 10%. In data set [15], inhibition was half-maximal at 19 µM (IC50).
Consider `CCCC(=O)n1c(=S)[nH]c2ccccc21`, for which the inhibition entry in [1], in [2], in data set [3], in data set [4], in data set [6] and in data set [7] was “inactive” each time. Moreover, the inhibition result in data set [8], in data set [9], in data set [10], in [11], in data set [12] and in data set [14] was “inactive” in each case. Further, the inhibition entry in [16], in data set [17], in [18] and in data set [19] was “inactive” throughout. This compound returned an inhibition with Streptococcus agalactiae [26] of 7%. The same compound yielded a solubility in data set [13] of 190 µM (≈ 41.9 µg/mL). In addition, the midpoint of inhibition in data set [15], the IC50, lay at 20 µM.
